As usually defined, the MIC is the lowest concentration that inhibits growth of the organism. High values mean weaker potency, low ones greater potency.

Converted amounts (≈) assume the structure as drawn.

Holding throughout (assay type): functional
Test [1] concerns Escherichia coli. In words: Minimum concentration needed to produce linear DNA at an intensity relative to oxolinic at 10 ug/mL in Escherichia coli H560 in vitro. A digest of the protocol: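 DNA gyrase cleavage test, run as previously described: end point is the lowest drug level (µg/mL) that yields linear DNA at a band intensity matching oxolinic acid at 10 µg/mL. Values come from duplicate or triplicate experiments and are stated as accurate to ±50%.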

Test [2] has as its system Escherichia coli. In words: Minimum inhibitory concentration against Escherichia coli H560 in vitro.
Test [3] relates to Escherichia coli. Nature of the test: Minimum inhibitory concentration against Escherichia coli vogel in vitro.
The next test deals with Enterobacter cloacae. Nature of the test: Minimum inhibitory concentration against Enterobacter cloacae HA 2646 in vitro.
The next test has as its system Klebsiella pneumoniae. Nature of the test: Minimum inhibitory concentration against Klebsiella pneumoniae MGH-2 in vitro.
Test [4] has as its system Mus musculus. Nature of the test: In vivo potency against Escherichia coli vogel using mouse protection assay when given perorally. The settings on record: po, read-out: PD50.
Test [5] relates to Mus musculus. Nature of the test: In vivo potency against Escherichia coli vogel using mouse protection assay when given subcutaneously. The settings on record: sc, read-out: PD50.
Test [6] deals with Staphylococcus aureus. Nature of the test: In vivo potency against Staphylococcus aureus using mouse protection assay following p.o. administration. The settings on record: po, read-out: PD50.
In test [7] the test system is Staphylococcus aureus. Nature of the test: In vivo potency against Staphylococcus aureus using mouse protection assay following s.c. administration. To be noted: sc, read-out: PD50.
Test [8] relates to Streptococcus pneumoniae. In words: In vivo potency against Streptococcus pneumoniae using mouse protection assay following p.o. administration. The settings on record: po, read-out: PD50.
Another test relates to Pseudomonas aeruginosa. Nature of the test: Minimum inhibitory concentration against Pseudomonas aeruginosa UI-18 in vitro.
A further test deals with Providencia rettgeri. Nature of the test: Minimum inhibitory concentration against Providencia rettgeri H1771 in vitro.
Another test relates to Streptococcus pyogenes. Nature of the test: Minimum inhibitory concentration against Streptococcus pyogenes C203 in vitro.
The subject of test [9] is Streptococcus pneumoniae. In words: Minimum inhibitory concentration against Streptococcus pneumoniae SV-1 in vitro.
Test [10] concerns Staphylococcus aureus. In words: Minimum inhibitory concentration against Staphylococcus aureus H228 in vitro.
Test [11] has as its system Staphylococcus aureus. In words: Minimum inhibitory concentration against Staphylococcus aureus UC-76 in vitro.
A further test concerns Enterococcus faecalis. Nature of the test: Minimum inhibitory concentration against Streptococcus faecalis MGH-2 in vitro.
In test [12] the test system is Streptococcus pneumoniae. Nature of the test: In vivo potency against Streptococcus pneumoniae using mouse protection assay following s.c. administration. The settings on record: sc, read-out: PD50.

Turning to `CCNCC1CCN(c2nc3c(cc2F)c(=O)c(C(=O)O)cn3C2CC2)C1` (stereo not drawn), in the test with Escherichia coli [1], the DNA cleavage conc (gyrase) came out at 0.75 µg/mL. For the same compound, the MIC with Escherichia coli [2] turned out to be 0.05 µg/mL (≈ 0.134 µM); against Escherichia coli [3] it was 0.1 µg/mL (≈ 0.267 µM); against Enterobacter cloacae it was 0.2 µg/mL (≈ 0.534 µM); against Klebsiella pneumoniae, 0.1 µg/mL (≈ 0.267 µM); in the test on Pseudomonas aeruginosa it was 0.8 µg/mL (≈ 2.14 µM); in the test with Providencia rettgeri, 0.8 µg/mL (≈ 2.14 µM). In addition, the minimal inhibitory concentration (MIC) in the test with Streptococcus pyogenes stood at 0.1 µg/mL (≈ 0.267 µM); against Streptococcus pneumoniae [9] it was 0.1 µg/mL (≈ 0.267 µM); in the test with Staphylococcus aureus [10], 0.1 µg/mL (≈ 0.267 µM); against Staphylococcus aureus [11], 0.05 µg/mL (≈ 0.134 µM); against Enterococcus faecalis, 0.1 µg/mL (≈ 0.267 µM). Moreover, the ED50 in the test on Mus musculus [4] amounted to 7 mg/kg; with Mus musculus [5], 1 mg/kg; with Staphylococcus aureus [6], 62 mg/kg; in the test with Staphylococcus aureus [7], 15 mg/kg; with Streptococcus pneumoniae [8], 16 mg/kg; in the test on Streptococcus pneumoniae [12], 6 mg/kg.
For the compound `CN(C)CC1CCN(c2cc3c(cc2F)c(=O)c(C(=O)O)cn3C2CC2)C1` (stereo not drawn), the DNA cleavage conc (gyrase) in the test with Escherichia coli [1] worked out at 0.75 µg/mL. For the same compound, the MIC in the test with Escherichia coli [2] was found to be 0.1 µg/mL (≈ 0.268 µM); in the test on Escherichia coli [3], 0.1 µg/mL (≈ 0.268 µM); with Enterobacter cloacae it was 0.1 µg/mL (≈ 0.268 µM); with Klebsiella pneumoniae it was 0.2 µg/mL (≈ 0.536 µM); against Pseudomonas aeruginosa, 1.6 µg/mL (≈ 4.28 µM); in the test on Providencia rettgeri, 0.4 µg/mL (≈ 1.07 µM). The minimum inhibitory concentration (MIC) with Streptococcus pyogenes is 0.2 µg/mL (≈ 0.536 µM); against Streptococcus pneumoniae [9] it was 0.1 µg/mL (≈ 0.268 µM); against Staphylococcus aureus [10], 0.1 µg/mL (≈ 0.268 µM); with Staphylococcus aureus [11], 0.1 µg/mL (≈ 0.268 µM); with Enterococcus faecalis, 0.2 µg/mL (≈ 0.536 µM). The ED50 amounted to 4 mg/kg in the test on Mus musculus [4]; 2 mg/kg in the test on Mus musculus [5]; 47 mg/kg in the test on Staphylococcus aureus [6]; 26 mg/kg in the test on Staphylococcus aureus [7]; 18 mg/kg with Streptococcus pneumoniae [8]; 9 mg/kg in the test with Streptococcus pneumoniae [12].
In the test on Escherichia coli [1], `O=C(O)c1cn(C2CC2)c2c(F)c(N3CCNCC3)c(F)cc2c1=O` returned a DNA cleavage conc (gyrase) of 0.5 µg/mL. Further, the MIC in the test on Escherichia coli [2] came to 0.025 µg/mL (≈ 0.0716 µM); in the test with Escherichia coli [3], 0.1 µg/mL (≈ 0.286 µM); in the test with Enterobacter cloacae it was 0.05 µg/mL (≈ 0.143 µM); against Klebsiella pneumoniae, 0.1 µg/mL (≈ 0.286 µM); with Pseudomonas aeruginosa, 0.2 µg/mL (≈ 0.573 µM); in the test on Providencia rettgeri, 0.1 µg/mL (≈ 0.286 µM). Moreover, the minimum inhibitory concentration (MIC) was 0.8 µg/mL (≈ 2.29 µM) in the test with Streptococcus pyogenes; 0.8 µg/mL (≈ 2.29 µM) against Streptococcus pneumoniae [9]; 0.4 µg/mL (≈ 1.15 µM) with Staphylococcus aureus [10]; 0.1 µg/mL (≈ 0.286 µM) in the test on Staphylococcus aureus [11]; 0.4 µg/mL (≈ 1.15 µM) in the test on Enterococcus faecalis. In addition, the ED50 in the test with Mus musculus [4] was found to be 0.5 mg/kg; with Mus musculus [5], 0.3 mg/kg; in the test with Staphylococcus aureus [6], 7 mg/kg; in the test with Staphylococcus aureus [7], 3 mg/kg; with Streptococcus pneumoniae [8], 59 mg/kg; with Streptococcus pneumoniae [12], 29 mg/kg.
In the test with Escherichia coli [1], `CN(C)CC1CCN(c2c(F)cc3c(=O)c(C(=O)O)cn(C4CC4)c3c2F)C1` (stereo not drawn) came in with a DNA cleavage conc (gyrase) of 0.1 µg/mL. In addition, the MIC in the test on Escherichia coli [2] is 0.025 µg/mL (≈ 0.0639 µM); in the test with Escherichia coli [3], 0.2 µg/mL (≈ 0.511 µM); against Enterobacter cloacae it was 0.2 µg/mL (≈ 0.511 µM); against Klebsiella pneumoniae, 0.2 µg/mL (≈ 0.511 µM); against Pseudomonas aeruginosa, 0.8 µg/mL (≈ 2.04 µM); in the test on Providencia rettgeri, 0.8 µg/mL (≈ 2.04 µM). The MIC in the test with Streptococcus pyogenes came to 0.05 µg/mL (≈ 0.128 µM); against Streptococcus pneumoniae [9] it was 0.05 µg/mL (≈ 0.128 µM); with Staphylococcus aureus [10], 0.025 µg/mL (≈ 0.0639 µM); with Staphylococcus aureus [11], 0.025 µg/mL (≈ 0.0639 µM); in the test with Enterococcus faecalis, 0.025 µg/mL (≈ 0.0639 µM). Besides, the ED50 in the test on Mus musculus [4] was determined as 2 mg/kg; in the test with Mus musculus [5] it was 1 mg/kg; in the test with Staphylococcus aureus [6], 45 mg/kg; in the test on Staphylococcus aureus [7], 20 mg/kg; with Streptococcus pneumoniae [8] it was 5 mg/kg; in the test on Streptococcus pneumoniae [12] it was 5 mg/kg.
In the test with Escherichia coli [1], `CC(C)NCC1CCN(c2c(F)cc3c(=O)c(C(=O)O)cn(C4CC4)c3c2F)C1` (stereo not drawn) came in with a DNA cleavage conc (gyrase) of 2.8 µg/mL. Moreover, the minimum inhibitory concentration (MIC) against Escherichia coli [2] amounted to 0.05 µg/mL (≈ 0.123 µM); in the test on Escherichia coli [3], 0.1 µg/mL (≈ 0.247 µM); in the test with Enterobacter cloacae, 0.2 µg/mL (≈ 0.493 µM); in the test with Klebsiella pneumoniae, 0.2 µg/mL (≈ 0.493 µM); against Pseudomonas aeruginosa, 1.6 µg/mL (≈ 3.95 µM); against Providencia rettgeri, 0.4 µg/mL (≈ 0.987 µM). The minimal inhibitory concentration (MIC) is 0.05 µg/mL (≈ 0.123 µM) against Streptococcus pyogenes; 0.05 µg/mL (≈ 0.123 µM) with Streptococcus pneumoniae [9]; 0.05 µg/mL (≈ 0.123 µM) in the test on Staphylococcus aureus [10]; 0.013 µg/mL (≈ 0.0321 µM) in the test with Staphylococcus aureus [11]; 0.025 µg/mL (≈ 0.0617 µM) in the test on Enterococcus faecalis. The ED50 was 6 mg/kg in the test with Mus musculus [4]; 1 mg/kg in the test with Mus musculus [5]; 42 mg/kg in the test with Staphylococcus aureus [6]; 12 mg/kg with Staphylococcus aureus [7]; 7 mg/kg with Streptococcus pneumoniae [8]; 2 mg/kg in the test on Streptococcus pneumoniae [12].
The compound `CN(C)CC1CCN(c2c(F)cc3c(=O)c(C(=O)O)cn(C4CC4)c3c2Cl)C1` (stereo not drawn) gave a DNA cleavage conc (gyrase) with Escherichia coli [1] of 1 µg/mL. For the same compound, the MIC is 0.025 µg/mL (≈ 0.0613 µM) in the test on Escherichia coli [2]; 0.1 µg/mL (≈ 0.245 µM) against Escherichia coli [3]; 0.2 µg/mL (≈ 0.49 µM) in the test on Enterobacter cloacae; 0.1 µg/mL (≈ 0.245 µM) with Klebsiella pneumoniae; 0.8 µg/mL (≈ 1.96 µM) in the test with Pseudomonas aeruginosa; 0.4 µg/mL (≈ 0.981 µM) against Providencia rettgeri. For the same compound, the MIC against Streptococcus pyogenes came to 0.025 µg/mL (≈ 0.0613 µM); against Streptococcus pneumoniae [9], 0.006 µg/mL (≈ 0.0147 µM); with Staphylococcus aureus [10], 0.013 µg/mL (≈ 0.0319 µM); in the test with Staphylococcus aureus [11] it was 0.006 µg/mL (≈ 0.0147 µM); with Enterococcus faecalis, 0.05 µg/mL (≈ 0.123 µM). Besides, the ED50 worked out at 4 mg/kg in the test with Mus musculus [4]; 2 mg/kg with Mus musculus [5]; 61 mg/kg in the test on Staphylococcus aureus [6]; 38 mg/kg with Staphylococcus aureus [7]; 2 mg/kg with Streptococcus pneumoniae [8]; 2 mg/kg in the test with Streptococcus pneumoniae [12].

Source of the values: ChEMBL document CHEMBL1124270, “Quinolone antibacterial agents. Synthesis and structure-activity relationships of 8-substituted quinoline-3-carboxylic acids and 1,8-naphthyridine-3-carboxylic acids” (1988).
